Test results from article PMC9177108 (The Oncologist, 2022).
Read-outs that look alike come from different tables or passages of the source.

How the values were obtained:
[1] = tested on: patients with recurrent and metastatic nasopharyngeal carcinoma (RM-NPC); assay: Antitumor efficacy; assay type: in vivo, human; settings: for time to response: radiologic assessment every 8 weeks
How it was run: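 Patients with pretreated RM-NPC were randomised to two arms, each evaluated separately (10 per arm). Both arms took test compound 10 mg orally daily: intermittent arm 3 weeks on/1 week off, continuous arm daily on a 4-week cycle. The investigator assessed response by RECIST 1.1. ORR was CR or PR as best overall response. DCR was confirmed CR, confirmed PR or SD lasting ≥4 weeks from randomisation.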

[2] = tested on: patients with recurrent and metastatic nasopharyngeal carcinoma (RM-NPC); assay: Safety and tolerability; assay type: in vivo, human
How it was run: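 Safety was the primary endpoint, assessed separately in two randomised arms of pretreated RM-NPC patients given test compound 10 mg orally: daily on a 4-week cycle, or 3 weeks on/1 week off. Adverse events were graded by CTCAE version 4.03. The safety set comprised patients who took at least one dose. TEAEs and TRAEs, including those leading to dose reduction, interruption or discontinuation, were tabulated per arm.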

[3] = tested on: patients with advanced solid tumors; settings: cited from earlier work
[4] = continuous arm (10 mg p.o. daily, 4-week cycle), n = 10
[5] = intermittent arm (10 mg p.o., 3 weeks on/1 week off), n = 10
[6] = intermittent arm, n = 10, listed as lucitanib

In the case of CNC(=O)c1cccc2cc(Oc3ccnc4cc(OCC5(N)CC5)c(OC)cc34)ccc12 [Lucitanib], the duration of response ([1]; all three responders, both arms) is reported as “more than 1 year”, the time to response ([1]; all three responders) is reported as “observed by the first evaluation” and the time to response ([1]; all three responders, listed as lucitanib) is reported as “at the first evaluation”. The “Best response PR” value [1, 4] was “n = 2 (20%) n (%)”, the “Response assessment CR” value [1, 4] was “n = 0 (0%) n (%)” and the “Best response PR” value ([1]; continuous arm (10 mg p.o. daily, 4-week cycle), n = 10, listed as lucitanib) was 2 (20) n (%). The “Best response PD” value ([1]; continuous arm, n = 10) was 1 (10) n (%), the “Best response SD” value ([1]; continuous arm, n = 10) was 7 (70) n (%) and the DCR ([1]; continuous arm, n = 10) was 90%. For the same molecule, the ORR ([1]; continuous arm, n = 10) was 20%, the “Response assessment OTHER” value ([1]; continuous arm, n = 10) was “n = 0 (0%) n (%)” and the “median PFS” value ([1]; continuous arm, n = 10, 90% CI 3.5 to NE) was 3.73 months. For the same molecule, the “Best response PR” value [1, 5] was 1 (10) n (%), the “Response assessment CR” value [1, 5] was “n = 0 (0%) n (%)” and the “Best response SD” value ([1]; intermittent arm, n = 10) was “n = 5 (50%) n (%)”. The “median PFS” value ([1]; intermittent arm, n = 10, 90% CI 1.74 to 7.36) was 3.68 months, the “Best response PD” value [1, 6] was 3 (30) n (%) and the “Best response SD” value [1, 6] was 5 (50) n (%). For the same molecule, the DCR [1, 6] was 60%, the ORR [1, 6] was 10% and the “sustained response, patients still on treatment” value ([1]; two responders still on treatment at last follow-up) was > 3 years. For the same molecule, the “patients with at least one TEAE” value ([2]; all patients, both arms) was “All patients”, the “serious TRAEs” value ([2]; all patients, both arms) was “No patients experienced serious TRAEs” and the “patients with Grade ≥3 related TEAEs” value ([2]; all patients, both arms (7/20)) was 35%. For the same molecule, the “TRAE: Hypothyroidism” value ([2]; continuous arm) was 60%, the “grade ≥3 TRAE: decreased platelet count” value ([2]; continuous arm) was 10% and the “grade ≥3 TRAE: hypertension” value ([2]; continuous arm) was 30%. For the same molecule, the “grade ≥3 TRAE: increased AST” value ([2]; continuous arm) was 10%, the “grade ≥3 TRAE: proteinuria” value ([2]; continuous arm) was 20% and the “patients with at least one treatment-related AE (TRAE)” value ([2]; continuous arm) was “One hundred”. For the same molecule, the “patients with Grade ≥3 related TEAEs” value ([2]; continuous arm (5/10)) was 50%, the “patients with Grade ≥3 related TRAEs” value ([2]; continuous arm (5/10)) was 50% and the “Drug-related AE: Cough” value ([2]; continuous arm, n = 10) was 2 (20.0) n (%). The “Drug-related AE: Diarrhea” value ([2]; continuous arm, n = 10) was 3 (30.0) n (%), the “Drug-related AE: Epistaxis” value ([2]; continuous arm, n = 10) was 5 (50.0) n (%) and the “Drug-related AE: Free thyroxine decreased” value ([2]; continuous arm, n = 10) was 3 (30.0) n (%). The “Drug-related AE: Hypertension” value ([2]; continuous arm, n = 10) was 10 (100.0) n (%), the “Drug-related AE: Hypochloremia” value ([2]; continuous arm, n = 10) was 3 (30.0) n (%) and the “Drug-related AE: Platelet count decreased” value ([2]; continuous arm, n = 10) was 3 (30.0) n (%). The “Drug-related AE: Proteinuria” value ([2]; continuous arm, n = 10) was 10 (100.0) n (%), the “Drug-related AE: Skin rash” value ([2]; continuous arm, n = 10) was 3 (30.0) n (%) and the “Drug-related AE: TSH increased” value ([2]; continuous arm, n = 10) was 3 (30.0) n (%). The “Drug-related adverse events: All” value ([2]; continuous arm, n = 10) was 10 (100.0) n (%), the “Grade ≥3 TEAE” value ([2]; continuous arm, n = 10) was 5 (50) n (%) and the “Grade ≥3 TRAE” value ([2]; continuous arm, n = 10) was 5 (50) n (%). For the same molecule, the “Serious TRAE” value ([2]; continuous arm, n = 10) was 0 n (%), the “TRAE lead to dose discontinuation” value ([2]; continuous arm, n = 10) was 0 n (%) and the “TRAE lead to dose interruption” value ([2]; continuous arm, n = 10) was 5 (50) n (%). The “TRAE: Hypothyroidism” value ([2]; intermittent arm) was 50%, the “grade ≥3 TRAE: decreased platelet count” value ([2]; intermittent arm) was 0% and the “grade ≥3 TRAE: hypertension” value ([2]; intermittent arm) was 0%. For the same molecule, the “grade ≥3 TRAE: increased AST” value ([2]; intermittent arm) was 0%, the “grade ≥3 TRAE: proteinuria” value ([2]; intermittent arm) was 0% and the “patients with at least one treatment-related AE (TRAE)” value ([2]; intermittent arm) was 90%. For the same molecule, the “Drug-related AE: AST increased” value ([2]; intermittent arm, n = 10) was 0 n (%), the “Drug-related AE: Backache” value ([2]; intermittent arm, n = 10) was 0 n (%) and the “Drug-related AE: Cough” value ([2]; intermittent arm, n = 10) was 3 (30.0) n (%). For the same molecule, the “Drug-related AE: Diarrhea” value ([2]; intermittent arm, n = 10) was 0 n (%), the “Drug-related AE: Free thyroxine decreased” value ([2]; intermittent arm, n = 10) was 1 (10.0) n (%) and the “Drug-related AE: Hypochloremia” value ([2]; intermittent arm, n = 10) was 1 (10.0) n (%). The “Drug-related AE: Hypothyroidism” value ([2]; intermittent arm, n = 10) was 5 (50.0) n (%), the “Drug-related AE: Platelet count decreased” value ([2]; intermittent arm, n = 10) was 1 (10.0) n (%) and the “Drug-related AE: Proteinuria” value ([2]; intermittent arm, n = 10) was 5 (50.0) n (%). The “Drug-related AE: Serum creatinine (Scr) increased” value ([2]; intermittent arm, n = 10) was 1 (10.0) n (%), the “Drug-related AE: Skin rash” value ([2]; intermittent arm, n = 10) was 0 n (%) and the “Drug-related AE: TSH increased” value ([2]; intermittent arm, n = 10) was 1 (10.0) n (%). The “Drug-related AE: Weight loss” value ([2]; intermittent arm, n = 10) was 0 n (%), the “Grade ≥3 TEAE” value ([2]; intermittent arm, n = 10) was 2 (20) n (%) and the “Grade ≥3 TRAE” value ([2]; intermittent arm, n = 10) was 0 n (%). The “Serious TRAE” value ([2]; intermittent arm, n = 10) was 0 n (%), the “TRAE lead to dose discontinuation” value ([2]; intermittent arm, n = 10) was 1 (10) n (%) and the “TRAE lead to dose interruption” value ([2]; intermittent arm, n = 10) was 2 (20) n (%). For the same molecule, the “TRAE lead to dose reduction” value ([2]; intermittent arm, n = 10) was 0 n (%), the “tolerability of continuous dosing” value ([3]; continuous 15 mg daily dose, arterial hypertension) was “unsustainable beyond three cycles” and the “partial response / ORR” value ([3]; patients with FGF-aberrant (FGFR1- or FGF3/4/19-amplified) breast cancer) was 50%. The “median PFS” value ([3]; patients with FGF-aberrant breast cancer) was 40.4 weeks and the “median PFS” value ([3]; patients with angiogenesis-sensitive disease) was 25 weeks.
